Experimental data as given in publication PMC9048702 (RSC Advances, 2020).
Where “and” joins values, the source holds several entries; their conditions need not be identical. Equal entries are not always repeated. Where two headings read alike, the source gives them in different places. Marks after values point to notes of the source that are not given here.

Assays:
HepG2 cells = assay: MTT anti-proliferative assay, HepG2; format: cell-based, human; settings: HepG2, 48 h, read-out: IC50 HepG2
Procedure, shortened: (§1)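 HepG2 (passage 11), MCF7 (passage 13) and normal WI-38 fibroblasts were seeded at […]. Cells were exposed to test compound at 0.5, 1, 10, 20, 50 and 100 μM for 48 h, then incubated with MTT for 4 h. Formazan was dissolved in DMSO and read at 570 nm. Untreated and doxorubicin-treated cells were included. IC50 came from dose–response curves, mean ± SEM of two independent experiments.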

[1] = test system: p38 mitogen-activated protein kinase (MAPK); assay: MAPK concentration in HepG2 cells, sandwich ELISA; format: cell-based, human; settings: HepG2, IC50 concentration, 8 hours
p53 = assay: qRT-PCR expression of p53 in HepG2; format: cell-based, human; settings: HepG2, 8 h incubation at IC50 concentration, mean ± SEM
txnrd1 = assay: qRT-PCR expression of txnrd1 in HepG2; format: cell-based, human; settings: for down-regulation (inhibition) of txnrd1 expression: HepG2, 8 h; for Fold induction from untreated cells Txnrd1: HepG2, 8 h incubation at IC50 concentration, mean ± SEM
caspase 3 = assay: qRT-PCR expression of caspase 3 in HepG2; format: cell-based, human; settings: HepG2, 8 h incubation at IC50 concentration, mean ± SEM
cleaved caspase 3 = assay: Active cleaved caspase 3 activity in HepG2, colorimetric kit; format: cell-based, human; settings: HepG2, IC50 concentration, 12 h
cdk1 = assay: qRT-PCR expression of cdk1 in HepG2; format: cell-based, human; settings: for inhibition in cdk1 expression: HepG2, 8 h
MCF7 cells = assay: MTT anti-proliferative assay, MCF7; format: cell-based, human; settings: MCF7, 48 h, read-out: IC50 MCF7
Procedure, shortened: as §1

[2] = test system: topoisomerase II (Topo II); assay: Topo II concentration in HepG2 cells, sandwich ELISA; format: cell-based, human; settings: HepG2, IC50 concentration, 8 hours
WI-38 cells = assay: MTT assay, normal fibroblasts WI-38; format: cell-based; settings: read-out: IC50 WI-38, WI-38 normal fibroblasts, 48 h, mean ± SEM
[3] = test system: HepG2, MCF7 and WI-38 cells; assay: MTT anti-proliferative assay, cell lines summarised together in text; format: cell-based; settings: Homo sapiens
Procedure, shortened: as §1

[4] = read-out: IC50 against cancer cell lines

Compound	IC50 (HepG2 cells; Homo sapiens) [µM]	IC50 (MCF7 cells; Homo sapiens) [µM]	other results
O=c1[nH]nc(-c2nnc(S)o2)c2ccccc12 [Compound 1, 4-(5-mercapto-1,3,4-oxadiazol-2-yl)phthalazin-1(2H)-one]	4.5 ± 1.1	4.9 ± 0.8	reduction in MAPK concentration compared to untreated cells [1]: 84%; Fold induction from untreated cells p53 (p53): 3.83 ± 0.11 ^a fold; down-regulation (inhibition) of txnrd1 expression (txnrd1): 33%; Fold induction from untreated cells Txnrd1 (txnrd1): 0.67 ± 0.03 fold; Fold induction from untreated cells Caspase 3 (caspase 3): 3.10 ± 0.21 ^a fold; elevation in activity of active cleaved caspase 3 compared to untreated cells (cleaved caspase 3): ~7 fold; inhibition in cdk1 expression (cdk1): ~78%; Fold induction from untreated cells Cdk1 (cdk1; HepG2, 8 h incubation at IC50 concentration, mean ± SEM): 0.22 ± 0.03 ^a fold; decrease in Topo II concentration [2]: 84%
CCSc1nnc(-c2n[nH]c(=O)c3ccccc23)o1 [Compound 2a, 4-(5-(Ethylthio)-1,3,4-oxadiazol-2-yl)phthalazin-1(2H)-one]	61.3 ± 4.2	55.8 ± 4	
O=c1[nH]nc(-c2nnc(SCc3ccccc3)o2)c2ccccc12 [Compound 2b, 4-(5-(Benzylthio)-1,3,4-oxadiazol-2-yl)phthalazin-1(2H)-one]	58.9 ± 4	68.2 ± 4.4	
O=C(CSc1nnc(-c2n[nH]c(=O)c3ccccc23)o1)c1ccccc1 [Compound 2c, 4-(5-((2-Oxo-2-phenylethyl)thio)-1,3,4-oxadiazol-2-yl)phthalazin-1(2H)-one]	66.1 ± 4.5	57.3 ± 4.2	
O=C(CSc1nnc(-c2n[nH]c(=O)c3ccccc23)o1)c1cccc([N+](=O)[O-])c1 [Compound 2d, 4-(5-((2-(3-Nitrophenyl)-2-oxoethyl)thio)-1,3,4-oxadiazol-2-yl)phthalazin-1(2H)-one]	> 100	> 100	
COc1cccc2c1C(=O)c1c(O)c3c(c(O)c1C2=O)C[C@@](O)(C(=O)CO)C[C@@H]3O[C@H]1C[C@H](N)[C@H](O)[C@H](C)O1 [DOX, Doxorubicin, reference compound]	4.5 ± 0.3	4.2 ± 0.2	reduction in MAPK concentration compared to untreated cells [1]: 85%; IC50 ([3]; read-out: IC50 against all cells investigated): 4 to 7 µM; down-regulation (inhibition) of txnrd1 expression (txnrd1): 56%; inhibition in cdk1 expression (cdk1): ~75%; decrease in Topo II concentration [2]: 87%
S-(5-(4-Oxo-3,4-dihydrophthalazin-1-yl)-1,3,4-oxadiazol-2-yl)2-(2-isonicotinoylhydrazinyl)ethanethioate [Compound 3]			IC50 (HepG2 cells; MTT, mean ± SEM): 38.4 ± 3.5 µM; IC50 (WI-38 cells): 44.6 ± 4.2 µM; IC50 (MCF7 cells; MTT, mean ± SEM): 40 ± 3.6 µM

Now from value to compound, other results behind:

IC50 (HepG2 cells; Homo sapiens) [µM]	IC50 (MCF7 cells; Homo sapiens) [µM]	Compound	other results
72.6 ± 4.8	76.2 ± 4.7	CC(=O)c1ccc(NC(=O)CSc2nnc(-c3n[nH]c(=O)c4ccccc34)o2)cc1 [Compound 4a, N-(4-Acetylphenyl)-2-((5-(4-oxo-3,4-dihydrophthalazin-1-yl)-1,3,4-oxadiazol-2-yl)thio)acetamide]	
83.9 ± 5.2	> 100	NS(=O)(=O)c1ccc(NC(=O)CSc2nnc(-c3n[nH]c(=O)c4ccccc34)o2)cc1 [Compound 4b, 2-((5-(4-Oxo-3,4-dihydrophthalazin-1-yl)-1,3,4-oxadiazol-2-yl)thio)-N-(4-sulfamoylphenyl)acetamide]	
28.1 ± 2.9	36.3 ± 3.2	Cc1ccc(NC(=O)CSc2nnc(-c3n[nH]c(=O)c4ccccc34)o2)cc1 [Compound 4c, 2-((5-(4-Oxo-3,4-dihydrophthalazin-1-yl)-1,3,4-oxadiazol-2-yl)thio)-N-(p-tolyl)acetamide]	
53.9 ± 3.8	49.5 ± 3.9	O=C(CSc1nnc(-c2n[nH]c(=O)c3ccccc23)o1)Nc1ccc(Cl)cc1 [Compound 4d, N-(4-Chlorophenyl)-2-((5-(4-oxo-3,4-dihydrophthalazin-1-yl)-1,3,4-oxadiazol-2-yl)thio)acetamide]	
23.5 ± 2.8	26.2 ± 2.5	Cc1ccc(NCSc2nnc(-c3nn(CNc4ccc(C)cc4)c(=O)c4ccccc34)o2)cc1 [Compound 7a, 2-((p-Tolylamino)methyl)-4-(5-(((p-tolylamino)methyl)thio)-1,3,4-oxadiazol-2-yl)phthalazin-1(2H)-one]	
33.3 ± 3.4	31.3 ± 2.8	O=c1c2ccccc2c(-c2nnc(SCNc3ccc(Cl)cc3)o2)nn1CNc1ccc(Cl)cc1 [Compound 7b, 2-(((4-Chlorophenyl)amino)methyl)-4-(5-((((4-chlorophenyl)amino)methyl)thio)-1,3,4-oxadiazol-2-yl)phthalazin-1(2H)-one]	
17.2 ± 1.9	15.4 ± 1.2	O=c1c2ccccc2c(-c2nnc(SCNc3ccccc3Cl)o2)nn1CNc1ccccc1Cl [Compound 7c, 2-(((2-Chlorophenyl)amino)methyl)-4-(5-((((2-chlorophenyl)amino)methyl)thio)-1,3,4-oxadiazol-2-yl)phthalazin-1(2H)-one]	IC50 (WI-38 cells): 23.2 ± 1.2 µM
6.3 ± 0.7	5.5 ± 0.4	COc1ccc(NCSc2nnc(-c3nn(CNc4ccc(OC)cc4)c(=O)c4ccccc34)o2)cc1 [Compound 7d, 2-(((4-Methoxyphenyl)amino)methyl)-4-(5-((((4-methoxyphenyl)amino)methyl)thio)-1,3,4-oxadiazol-2-yl)phthalazin-1(2H)-one]	Fold induction from untreated cells p53 (p53): 2 fold and 2.16 ± 0.12 ^a fold; IC50 [3, 4]: 5.5 to 15 µM; Fold induction from untreated cells Txnrd1 (txnrd1): 1.02 ± 0.16 fold; Fold induction from untreated cells Caspase 3 (caspase 3): 2 fold and 1.96 ± 0.09 ^a fold; decrease in Topo II concentration [2]: 31%
7 ± 1.5	8.4 ± 0.9	O=c1c2ccccc2c(-c2nnc(SCNc3ccc([N+](=O)[O-])cc3)o2)nn1CNc1ccc([N+](=O)[O-])cc1 [Compound 7e, 2-(((4-Nitrophenyl)amino)methyl)-4-(5-((((4-nitrophenyl)amino)methyl)thio)-1,3,4-oxadiazol-2-yl)phthalazin-1(2H)-one]	IC50 (WI-38 cells): 21.6 ± 1.8 µM; Fold induction from untreated cells p53 (p53): 2 fold and 2.02 ± 0.08 ^a fold; IC50 [3, 4]: 5.5 to 15 µM; Fold induction from untreated cells Txnrd1 (txnrd1): 1.11 ± 0.10 fold; Fold induction from untreated cells Caspase 3 (caspase 3): 2 fold and 2.22 ± 0.14 ^a fold
21.8 ± 2.3	20.8 ± 1.9	O=c1c2ccccc2c(-c2nnc(SCNc3cccnc3)o2)nn1CNc1cccnc1 [Compound 7f, 2-((Pyridin-3-ylamino)methyl)-4-(5-(((pyridin-3-ylamino)methyl)thio)-1,3,4-oxadiazol-2-yl)phthalazin-1(2H)-one]	
42.9 ± 3.7	45.5 ± 3.8	O=c1[nH]nc(-c2nnc(SCNC3CCCCC3)o2)c2ccccc12 [Compound 7g, 4-(5-(((Cyclohexylamino)methyl)thio)-1,3,4-oxadiazol-2-yl)phthalazin-1(2H)-one]	
